Assay [1] has as its target Serine/threonine-protein kinase SIK3 (Homo sapiens) (UniProt Q9Y2K2). Briefly: Binding affinity to wild-type human partial length QSK (A90 to L395 residues) expressed in HEK293 cells at 1 uM by Kinomescan method relative to control. The format is cell-based.
The target of assay [2] is Citron Rho-interacting kinase (Homo sapiens) (UniProt O14578). Briefly: Binding affinity to wild-type human partial length CIT (M68 to E432 residues) expressed in Escherichia coli BL21 at 1 uM by Kinomescan method relative to control.
The subject of assay [3] is Tyrosine-protein kinase ABL1 (Homo sapiens), P00519 [M351T]. Briefly: Binding affinity to human phosphorylated ABL1 M351T mutant (S229 to K512 residues) expressed in HEK293 cells at 1 uM by Kinomescan method relative to control. It is filed as cell-based.
Assay [4] deals with Serine/threonine-protein kinase DCLK1 (Homo sapiens) (UniProt O15075). The assay can be described thus: Binding affinity to wild-type human partial length DCAMKL1 (L270 to A662 residues) expressed in HEK293 cells at 1 uM by Kinomescan method relative to control. The format is cell-based.
The target of assay [5] is Ribosomal protein S6 kinase beta-1 (Homo sapiens) (UniProt P23443). Briefly: Binding affinity to wild-type human partial length S6K1 (M1 to S421 residues) expressed in HEK293 cells at 1 uM by Kinomescan method relative to control. It is filed as cell-based.
Ribosomal protein S6 kinase beta-1 (Homo sapiens), sequence (P23443 whole entry, looked up, the tested form may be a part): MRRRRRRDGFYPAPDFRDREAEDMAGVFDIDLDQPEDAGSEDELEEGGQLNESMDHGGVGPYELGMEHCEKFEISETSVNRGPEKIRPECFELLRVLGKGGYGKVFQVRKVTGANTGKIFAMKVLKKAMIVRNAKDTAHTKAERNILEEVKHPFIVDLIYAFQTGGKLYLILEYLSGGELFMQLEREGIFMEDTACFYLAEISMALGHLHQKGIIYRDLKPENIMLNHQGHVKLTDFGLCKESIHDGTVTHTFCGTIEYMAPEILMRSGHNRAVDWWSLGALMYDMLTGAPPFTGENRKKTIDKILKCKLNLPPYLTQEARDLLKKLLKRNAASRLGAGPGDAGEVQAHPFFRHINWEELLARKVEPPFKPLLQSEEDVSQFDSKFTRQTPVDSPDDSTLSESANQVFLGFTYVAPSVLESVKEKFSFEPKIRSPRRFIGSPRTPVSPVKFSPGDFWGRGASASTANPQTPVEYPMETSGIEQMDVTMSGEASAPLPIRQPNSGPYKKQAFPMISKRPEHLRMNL
For assay [6], the system named is Epidermal growth factor receptor (Homo sapiens), P00533 [G719C]. The assay can be described thus: Binding affinity to human partial length EGFR G719C mutant (R669 to V1011 residues) expressed in Escherichia coli BL21 at 1 uM by Kinomescan method relative to control.
The target in assay [7] is T1, Aurora kinase A (Homo sapiens, UniProt O14965).
T1 sequence (O14965 whole entry): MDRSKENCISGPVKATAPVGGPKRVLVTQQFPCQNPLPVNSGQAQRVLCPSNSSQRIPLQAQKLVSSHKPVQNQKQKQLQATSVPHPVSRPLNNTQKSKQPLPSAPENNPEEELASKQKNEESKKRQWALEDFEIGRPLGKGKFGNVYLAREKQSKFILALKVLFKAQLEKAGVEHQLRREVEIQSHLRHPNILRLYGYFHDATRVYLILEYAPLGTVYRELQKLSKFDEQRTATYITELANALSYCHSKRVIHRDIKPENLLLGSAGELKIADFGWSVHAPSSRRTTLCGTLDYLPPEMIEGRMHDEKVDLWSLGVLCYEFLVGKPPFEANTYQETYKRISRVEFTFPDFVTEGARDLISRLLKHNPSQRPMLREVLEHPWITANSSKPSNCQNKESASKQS
Briefly: Inhibition of Aurora A auto-phosphorylation in human HCT116 cells after 4 hrs by Western blot analysis. It is filed as cell-based. The method in brief: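 Cells treated with compound in dose response for 4 h. Phospho-Aurora A (auto-phosphorylation) read by western blot. EC50 derived from dose-response curves over three replicate experiments.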

The subject of assay [8] is Epidermal growth factor receptor (Homo sapiens), P00533 [L858R]. Briefly: Binding affinity to human partial length EGFR L858R mutant (R669 to V1011 residues) expressed in Escherichia coli BL21 at 1 uM by Kinomescan method relative to control.
Assay [9] has as its target Serine/threonine-protein kinase 35 (Homo sapiens) (UniProt Q8TDR2). Briefly: Binding affinity to wild-type human partial length STK35 (G182 to A534 residues) expressed in Escherichia coli BL21 at 1 uM by Kinomescan method relative to control.
In assay [10] the target is STE20-like serine/threonine-protein kinase (Homo sapiens) (UniProt Q9H2G2). The assay can be described thus: Binding affinity to wild-type human partial length SLK (S14 to A307 residues) expressed in Escherichia coli BL21 at 1 uM by Kinomescan method relative to control.
The target of assay [11] is Fibroblast growth factor receptor 1 (Homo sapiens) (UniProt P11362). Briefly: Binding affinity to wild-type human partial length FGFR1 (P357 to V669 residues) expressed in Escherichia coli BL21 at 1 uM by Kinomescan method relative to control.
Assay [12] has as its target Protein kinase C eta type (Homo sapiens) (UniProt P24723). Briefly: Binding affinity to wild-type human partial length PRKCH (S324 to P683 residues) expressed in Escherichia coli BL21 at 1 uM by Kinomescan method relative to control.
Assay [13] has as its target Ephrin type-A receptor 5 (Homo sapiens) (UniProt P54756). The assay can be described thus: Binding affinity to wild-type human partial length EPHA5 (T627 to V930 residues) expressed in Escherichia coli BL21 at 1 uM by Kinomescan method relative to control.
Assay [14] deals with cAMP-dependent protein kinase catalytic subunit PRKX (Homo sapiens) (UniProt P51817). The assay can be described thus: Binding affinity to wild-type human partial length PRKX (M1 to F358 residues) expressed in Escherichia coli BL21 at 1 uM by Kinomescan method relative to control.
Assay [15] has as its target Serine/threonine-protein kinase 32B (Homo sapiens) (UniProt Q9NY57). Briefly: Binding affinity to wild-type human full length YANK2 (M1 to S414 residues) expressed in Escherichia coli BL21 at 1 uM by Kinomescan method relative to control. The method in brief: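 Kinome-wide competition binding panel run by an outside provider, with each compound tested at a single concentration. Activity is read against the kinase panel.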

In assay [16] the target is Misshapen-like kinase 1 (Homo sapiens) (UniProt Q8N4C8). The assay can be described thus: Binding affinity to wild-type human partial length MINK (M1 to K312 residues) expressed in HEK293 cells at 1 uM by Kinomescan method relative to control. The format is cell-based.
Misshapen-like kinase 1 (Homo sapiens), sequence (Q8N4C8 whole entry, looked up, the tested form may be a part): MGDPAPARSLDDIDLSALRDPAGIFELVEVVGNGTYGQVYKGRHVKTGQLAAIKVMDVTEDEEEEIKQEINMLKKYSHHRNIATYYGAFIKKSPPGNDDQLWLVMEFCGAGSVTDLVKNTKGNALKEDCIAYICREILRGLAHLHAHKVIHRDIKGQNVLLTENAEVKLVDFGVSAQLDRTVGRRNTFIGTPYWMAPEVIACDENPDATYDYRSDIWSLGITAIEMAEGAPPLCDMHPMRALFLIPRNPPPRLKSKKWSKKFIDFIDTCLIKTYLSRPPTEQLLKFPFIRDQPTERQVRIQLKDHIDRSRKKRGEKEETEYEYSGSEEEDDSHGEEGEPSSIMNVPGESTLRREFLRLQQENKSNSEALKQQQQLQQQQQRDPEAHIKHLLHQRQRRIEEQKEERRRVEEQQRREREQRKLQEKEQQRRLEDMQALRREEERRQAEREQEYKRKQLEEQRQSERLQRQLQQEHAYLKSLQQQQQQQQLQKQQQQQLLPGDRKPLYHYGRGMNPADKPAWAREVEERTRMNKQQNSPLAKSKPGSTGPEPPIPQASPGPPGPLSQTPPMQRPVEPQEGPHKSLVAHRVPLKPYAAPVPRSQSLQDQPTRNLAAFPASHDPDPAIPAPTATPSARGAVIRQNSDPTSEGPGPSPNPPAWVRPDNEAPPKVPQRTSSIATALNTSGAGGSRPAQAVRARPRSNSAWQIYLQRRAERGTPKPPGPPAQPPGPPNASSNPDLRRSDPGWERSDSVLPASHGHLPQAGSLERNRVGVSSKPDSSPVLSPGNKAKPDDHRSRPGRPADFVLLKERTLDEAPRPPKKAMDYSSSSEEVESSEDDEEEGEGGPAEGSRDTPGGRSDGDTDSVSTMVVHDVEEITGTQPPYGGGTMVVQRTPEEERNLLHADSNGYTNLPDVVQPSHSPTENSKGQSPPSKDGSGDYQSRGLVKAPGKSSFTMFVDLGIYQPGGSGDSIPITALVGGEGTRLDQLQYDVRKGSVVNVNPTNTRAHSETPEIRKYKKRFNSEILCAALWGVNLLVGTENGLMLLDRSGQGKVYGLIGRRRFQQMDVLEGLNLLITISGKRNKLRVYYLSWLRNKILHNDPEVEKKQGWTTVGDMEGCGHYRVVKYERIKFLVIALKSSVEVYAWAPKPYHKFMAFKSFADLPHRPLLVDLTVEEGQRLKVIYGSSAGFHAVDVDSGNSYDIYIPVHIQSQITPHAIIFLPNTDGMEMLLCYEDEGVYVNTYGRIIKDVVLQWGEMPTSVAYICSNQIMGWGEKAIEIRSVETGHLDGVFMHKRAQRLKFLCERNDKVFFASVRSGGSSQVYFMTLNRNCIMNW
For assay [17], the target named is Tyrosine-protein kinase TXK (Homo sapiens) (UniProt P42681). Briefly: Binding affinity to wild-type human partial length TXK (L238 to W527 residues) expressed in Escherichia coli BL21 at 1 uM by Kinomescan method relative to control.
Tyrosine-protein kinase TXK (Homo sapiens), sequence (P42681 whole entry, the tested form may be a part): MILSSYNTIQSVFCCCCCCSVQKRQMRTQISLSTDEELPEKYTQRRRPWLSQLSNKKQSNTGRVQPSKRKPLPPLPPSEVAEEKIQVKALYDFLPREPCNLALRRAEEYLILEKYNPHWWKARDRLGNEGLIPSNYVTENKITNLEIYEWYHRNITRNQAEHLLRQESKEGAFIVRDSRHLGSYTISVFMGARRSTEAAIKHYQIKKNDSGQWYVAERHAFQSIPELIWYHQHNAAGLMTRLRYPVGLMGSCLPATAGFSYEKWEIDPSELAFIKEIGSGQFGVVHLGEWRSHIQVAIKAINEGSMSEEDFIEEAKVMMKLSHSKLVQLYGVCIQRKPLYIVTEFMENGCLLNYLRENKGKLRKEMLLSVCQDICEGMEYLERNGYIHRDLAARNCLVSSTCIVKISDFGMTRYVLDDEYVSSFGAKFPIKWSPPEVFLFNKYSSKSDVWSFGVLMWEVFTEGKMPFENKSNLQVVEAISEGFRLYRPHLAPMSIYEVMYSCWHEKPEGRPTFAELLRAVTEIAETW
The target in assay [18] is Serine/threonine-protein kinase D1 (Homo sapiens) (UniProt Q15139). The assay can be described thus: Binding affinity to wild-type human partial length PRKD1 (G551 to E870 residues) expressed in Escherichia coli BL21 at 1 uM by Kinomescan method relative to control.
Assay [19] deals with Phosphatidylinositol 4,5-bisphosphate 3-kinase catalytic subunit delta isoform (Homo sapiens) (UniProt O00329). The assay can be described thus: Binding affinity to wild-type human partial length PIK3CD (R108 to Q1044 residues) expressed in HEK293 cells at 1 uM by Kinomescan method relative to control. The format is cell-based.
Assay [20] concerns ALK tyrosine kinase receptor (Homo sapiens), Q9UM73 [C1156Y]. Briefly: Binding affinity to wild-type human partial length ALK C1156Y mutant (I1088 to E1409 residues) expressed in HEK293 cells at 1 uM by Kinomescan method relative to control. It is filed as cell-based.
ALK tyrosine kinase receptor (Homo sapiens), Q9UM73 [C1156Y], sequence (Q9UM73 whole entry C1156Y, looked up, the tested form may be a part, canonical isoform): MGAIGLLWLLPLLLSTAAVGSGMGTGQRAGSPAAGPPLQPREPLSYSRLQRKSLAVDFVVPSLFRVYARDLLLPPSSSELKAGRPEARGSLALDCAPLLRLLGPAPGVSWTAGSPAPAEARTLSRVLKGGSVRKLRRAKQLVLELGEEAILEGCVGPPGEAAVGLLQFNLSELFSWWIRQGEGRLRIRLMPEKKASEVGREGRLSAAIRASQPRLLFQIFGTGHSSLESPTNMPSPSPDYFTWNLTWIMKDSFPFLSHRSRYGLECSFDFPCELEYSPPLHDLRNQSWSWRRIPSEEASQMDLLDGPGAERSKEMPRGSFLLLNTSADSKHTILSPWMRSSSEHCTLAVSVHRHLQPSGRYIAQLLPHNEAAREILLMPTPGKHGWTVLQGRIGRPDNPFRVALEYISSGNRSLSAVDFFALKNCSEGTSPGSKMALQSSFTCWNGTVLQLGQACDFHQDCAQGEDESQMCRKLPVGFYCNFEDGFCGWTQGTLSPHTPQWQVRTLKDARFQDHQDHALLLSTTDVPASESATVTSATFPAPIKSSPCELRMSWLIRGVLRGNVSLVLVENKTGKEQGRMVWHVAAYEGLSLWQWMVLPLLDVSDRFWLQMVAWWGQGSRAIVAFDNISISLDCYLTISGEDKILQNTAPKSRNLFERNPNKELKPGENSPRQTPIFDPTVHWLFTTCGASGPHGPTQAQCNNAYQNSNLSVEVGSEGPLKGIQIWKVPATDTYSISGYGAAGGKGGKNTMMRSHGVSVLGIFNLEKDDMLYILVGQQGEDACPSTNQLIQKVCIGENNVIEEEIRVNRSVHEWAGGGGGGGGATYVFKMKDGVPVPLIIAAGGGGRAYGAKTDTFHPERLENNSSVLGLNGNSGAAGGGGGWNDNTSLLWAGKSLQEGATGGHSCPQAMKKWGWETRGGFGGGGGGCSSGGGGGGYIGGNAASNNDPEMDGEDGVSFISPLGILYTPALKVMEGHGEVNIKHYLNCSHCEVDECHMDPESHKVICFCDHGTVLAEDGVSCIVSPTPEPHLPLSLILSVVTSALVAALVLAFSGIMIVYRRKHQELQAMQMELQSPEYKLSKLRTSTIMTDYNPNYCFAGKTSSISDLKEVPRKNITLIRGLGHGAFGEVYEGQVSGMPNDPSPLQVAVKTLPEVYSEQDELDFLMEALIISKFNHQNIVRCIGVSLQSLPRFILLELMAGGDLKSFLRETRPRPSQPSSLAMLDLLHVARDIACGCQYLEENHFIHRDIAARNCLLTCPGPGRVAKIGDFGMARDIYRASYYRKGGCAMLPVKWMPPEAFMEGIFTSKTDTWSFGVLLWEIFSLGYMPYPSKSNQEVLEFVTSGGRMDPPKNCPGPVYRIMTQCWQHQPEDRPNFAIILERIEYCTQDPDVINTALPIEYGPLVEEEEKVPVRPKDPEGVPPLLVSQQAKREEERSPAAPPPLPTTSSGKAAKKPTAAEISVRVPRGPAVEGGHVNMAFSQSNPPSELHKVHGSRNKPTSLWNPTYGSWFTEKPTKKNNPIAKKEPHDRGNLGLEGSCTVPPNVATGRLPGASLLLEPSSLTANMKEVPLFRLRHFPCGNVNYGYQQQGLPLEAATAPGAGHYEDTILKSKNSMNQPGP
The target in assay [21] is Casein kinase I isoform alpha-like (Homo sapiens) (UniProt Q8N752). The assay can be described thus: Binding affinity to wild-type human full length CSNK1A1L (M1 to N337 residues) expressed in Escherichia coli BL21 at 1 uM by Kinomescan method relative to control. The method in brief:
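Run as one kinome-wide competition binding panel with each compound at a single fixed concentration. Results were plotted as a kinome-wide selectivity map.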

In assay [22] the test system is Mast/stem cell growth factor receptor Kit (Homo sapiens), P10721 [L576P]. The assay can be described thus: Binding affinity to human partial length KIT L576P mutant (Y545 to D952 residues) expressed in Escherichia coli BL21 at 1 uM by Kinomescan method relative to control.

SMILES strings stand for the structures.

From ChEMBL document CHEMBL4184148 (Bioorg Med Chem Lett, 2017) come the findings set out here.

Ephrin type-A receptor 5 (Homo sapiens), sequence (P54756 whole entry, the tested form may be a part): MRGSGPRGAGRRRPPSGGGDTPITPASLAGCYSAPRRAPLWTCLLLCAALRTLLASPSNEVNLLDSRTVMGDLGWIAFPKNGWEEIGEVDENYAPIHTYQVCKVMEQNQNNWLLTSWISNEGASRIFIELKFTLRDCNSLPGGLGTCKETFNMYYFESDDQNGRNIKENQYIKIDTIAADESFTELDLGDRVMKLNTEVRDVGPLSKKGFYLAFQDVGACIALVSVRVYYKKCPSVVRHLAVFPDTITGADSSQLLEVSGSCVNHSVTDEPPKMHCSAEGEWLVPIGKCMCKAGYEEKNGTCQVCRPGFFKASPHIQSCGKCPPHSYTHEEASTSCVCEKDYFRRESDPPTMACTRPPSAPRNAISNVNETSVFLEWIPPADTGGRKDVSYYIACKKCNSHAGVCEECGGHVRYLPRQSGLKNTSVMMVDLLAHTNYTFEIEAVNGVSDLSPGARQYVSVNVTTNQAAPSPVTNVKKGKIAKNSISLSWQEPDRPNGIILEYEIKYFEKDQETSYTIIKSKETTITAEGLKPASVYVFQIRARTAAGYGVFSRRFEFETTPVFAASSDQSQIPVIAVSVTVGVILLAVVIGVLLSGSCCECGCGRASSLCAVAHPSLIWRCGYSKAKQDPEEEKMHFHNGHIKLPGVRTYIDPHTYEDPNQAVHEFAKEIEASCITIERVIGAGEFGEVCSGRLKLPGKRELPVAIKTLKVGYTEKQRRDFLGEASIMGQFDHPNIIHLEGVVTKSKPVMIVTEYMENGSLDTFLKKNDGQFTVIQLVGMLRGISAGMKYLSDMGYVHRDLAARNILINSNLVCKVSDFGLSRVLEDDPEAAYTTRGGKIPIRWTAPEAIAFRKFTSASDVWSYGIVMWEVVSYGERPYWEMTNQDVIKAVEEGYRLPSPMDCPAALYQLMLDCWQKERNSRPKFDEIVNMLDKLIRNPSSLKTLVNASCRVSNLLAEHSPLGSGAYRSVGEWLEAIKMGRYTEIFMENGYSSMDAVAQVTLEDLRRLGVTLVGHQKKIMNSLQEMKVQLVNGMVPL

In the case of `CCC(=O)Nc1ccc(C(=O)Nc2ccc(Nc3ncc4c(n3)N(C)c3ccc(C)cc3C(=O)N4C)cc2)cc1`, the Activity in [1] was 100%; in [2], 97%; in assay [3], 100%; in assay [4], 72%; in assay [5], 100%; in assay [6] it was 95%. Further, the Activity in assay [8] came out at 65%; in assay [9], 77%; in [10], 87%; in assay [11], 82%; in assay [12], 100%; in assay [13], 94%. In addition, the Activity in [14] was 80%; in assay [15] it was 100%; in [16], 65%; in assay [17] it was 93%; in assay [18], 97%; in [19] it was 75%. Moreover, the Activity worked out at 100% in [20], 97% in assay [21] and 71% in assay [22]. Moreover, a half-maximal response in assay [7] (EC50) required 0.038 µM.

Turning to `C=CC(=O)Nc1ccc(C(=O)Nc2ccc(Nc3ncc4c(n3)N(C)c3ccc(C)cc3C(=O)N4C)cc2)cc1`, the Activity turned out to be 88% in assay [1]; 93% in [2]; 95% in [3]; 78% in assay [4]; 91% in assay [5]; 99% in assay [6]. Moreover, the Activity in [8] was found to be 86%; in assay [9], 96%; in assay [10] it was 94%; in assay [11], 84%; in assay [12] it was 100%; in assay [13] it was 100%. The Activity in [14] amounted to 100%; in assay [15], 100%; in assay [16] it was 98%; in [17], 100%; in assay [18], 93%; in [19], 55%. The figures for the Activity in assay [20], in [21] and in assay [22] were 94%, 95% and 85%, respectively. Besides, the 50% effective concentration (EC50) in assay [7] was determined as 0.0058 µM.
